Measured values from the array DNA melting data of Ke et al. (doi:10.1101/2024.01.08.574731).

How the values were obtained:
[1] = melting temperature; fluorescence melt of hairpins on a sequencing array, two-state fit, raised by 9.35 °C to match UV melts; conditions: sodium 0.088 M
Procedure, shortened: (§1)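 Melting temperature and folding enthalpy were obtained by bootstrapped two-state fitting. Fits used Cy3 fluorescence of library hairpins with annealed Cy3 and quencher oligos on a sequenced MiSeq flow cell, imaged in 50 mM Na-HEPES pH 8.0, 25 mM NaCl in 2.5 °C steps up to 60 °C and normalised to pre-quench Cy3 and control constructs. Four replicates were combined by inverse-variance weighting, and fitted temperatures were raised by 9.35 °C to match UV melts.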

[2] = folding enthalpy; higher = less favourable; fluorescence melt of hairpins on a sequencing array, two-state fit; conditions: sodium 0.088 M
Procedure, shortened: as §1

| Sequence | Tm [1] | folding enthalpy [2] |
| --- | --- | --- |
| GCTGACGAAAGTCGTAGC ((((((....)))..))) | 47.1 °C | -21.6 kcal/mol |
| GCGGGCTTCCGC ((((....)))) | 61 °C | -21.2 kcal/mol |
| GAATACGAAAGTAGCTTC ((((((....)))..))) | 33.9 °C | -16.4 kcal/mol |
| GGTCATGAAAATGACC ((((((....)))))) | 59.5 °C | -38 kcal/mol |
| GCCTCGCGAAAGCGAAGC ((.((((....)))).)) | 56.5 °C | -18.7 kcal/mol |
| GCGTTCACACGC ((((....)))) | 52.8 °C | -22.6 kcal/mol |
| GCATTGCGAAAGCACTGC (((.(((....))).))) | 52.2 °C | -45.1 kcal/mol |
| GATTCCGAAAGGATGATC ((((((....)))..))) | 31.8 °C | -21.8 kcal/mol |
| GCGAGGCGAAAGCCAGGC ((..(((....)))..)) | 56.4 °C | -13.1 kcal/mol |
| GATCGTGATAACGATC ((((((....)))))) | 63.6 °C | -40.2 kcal/mol |
| GCTATGCGAAAGCTCAGC (((..((....))..))) | 36.2 °C | -19.1 kcal/mol |
| GCAGTGCGAAAGCAGGGC ((..(((....)))..)) | 58.4 °C | -21.6 kcal/mol |
| GCAATCGAAAGATGTGC ((((((....))).))) | 39.5 °C | -25.5 kcal/mol |
| CGCTCGGAAACGAAGCG ((((((....))).))) | 53.6 °C | -29.5 kcal/mol |
| GATCATTAATATGATC ((((((....)))))) | 45.5 °C | -37.1 kcal/mol |
| GATCATTGGGATGATC ((((((....)))))) | 49.5 °C | -38.8 kcal/mol |
| GCCGCGCGAAAGCGGAGC ((..(((....)))..)) | 52.5 °C | -12.8 kcal/mol |
| GATCCGAAGTCGGATC ((((((....)))))) | 56.2 °C | -39.9 kcal/mol |
| CGATAGCGGAAACGCTCG (((..(((....)))))) | 41 °C | -13.9 kcal/mol |

| Sequence | Tm [1] | folding enthalpy [2] |
| --- | --- | --- |
| GATCTTTCCTAAGATC ((((((....)))))) | 45.1 °C | -34.2 kcal/mol |
| GGGTATTCGAAAGAACCC (((..(((....)))))) | 34.5 °C | -22 kcal/mol |
| GACGCCGAAAGGCCAGTC ((((((....)))..))) | 40.7 °C | -15 kcal/mol |
| GAACGCCGAAAGGCTTC (((.(((....)))))) | 44.1 °C | -14.1 kcal/mol |
| GTTTAAGGAAACTTAAGC (.(((((....))))).) | 32.4 °C | -13.9 kcal/mol |
| GCGTTGCGAAAGCTATGC ((.(.((....)).).)) | 48.6 °C | -23.7 kcal/mol |
| GGACTCGGAAACGAGCCC ((.((((....)))).)) | 53.5 °C | -34.7 kcal/mol |
| GATCTCTACGAGATC ((((((...)))))) | 55.1 °C | -40 kcal/mol |
| GGGTTTGGAAACAGATCC ((.(.((....)).).)) | 29.9 °C | -13 kcal/mol |
| GGGCAGGGAAACCCGCCC ((((.((....)).)))) | 60 °C | -38.2 kcal/mol |
| GATCTCGTGCGAGATC ((((((....)))))) | 56.3 °C | -54.9 kcal/mol |
| GACAGCGGAAACGCTGCC (.(((((....))))).) | 52.6 °C | -11.5 kcal/mol |
| GGCTCGGCGAAAGCCGCC (((..(((....)))))) | 43 °C | -8.18 kcal/mol |
| GCCGAGGGAAACCCCGAC (.((.((....)).)).) | 31 °C | -13.8 kcal/mol |
| GAGATTGAAAAATCTC ((((((....)))))) | 47.9 °C | -33.8 kcal/mol |
| GTGCCCCGAAAGGGCCAC (((.(((....))).))) | 51.3 °C | -13.4 kcal/mol |
| GATCGTTCCACGATC ((((((...)))))) | 59.6 °C | -40.1 kcal/mol |
| CGGAAGCGGAAACGCCCG (((..(((....)))))) | 50.5 °C | -21.3 kcal/mol |
| GTTAATCGAAAGATCAAC (((.(((....))).))) | 30.2 °C | -14.7 kcal/mol |
